Assay results published in ChEMBL document CHEMBL1125117, “Substituted 1,3-dihydro-2H-pyrrolo[2,3-b]pyridin-2-ones as potential antiinflammatory agents” (1990).

The molecules below were run on Rattus norvegicus (assay: In vivo antiinflammatory activity against edema formation in the injected(primary) paw of the rat(after edema stimulation) at dose 25 mg/kg). Settings: not given.
Format: functional
Method in brief: (§1)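 Adjuvant arthritis in rats, therapeutic regimen. Heat-killed M. tuberculosis in paraffin oil (6 mg/mL), 0.1 mL injected into the left hind paw. Lesion allowed to develop 7 days before the first oral dose, with methylcellulose-treated controls. Paw volumes measured by plethysmograph, final reading on day 21. Reported as % change in paw volume relative to control.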

Row | SMILES | inhibition in vivo at 25 mg/kg [%]
1 | CC1(C)C(=O)N(c2ccc(Cl)cc2)c2ncccc21 | 31

These molecules were tested against Cyclooxygenase (Homo sapiens) (UniProt P35354+P23219) (assay: In vitro inhibitory activity against Prostaglandin G/H synthase in human platelets). Settings: concentration not given here.
Parameters: concentration or dose not given beside the values
Method in brief: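 Human platelets (2×10^5/mL) in HEPES buffer with 0.5 mM EGTA and 1.5 mM CaCl2, incubated 4 min with compound in DMSO vehicle. Then given [14C]arachidonic acid and A23187 ionophore for 5 min and stopped with methanol. HHT was measured by reverse-phase HPLC. Reported as % inhibition of HHT versus vehicle, at 15 μM.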

Row | SMILES | inhibition [%]
2 | CC1(C)C(=O)N(c2cccc(Cl)c2)c2ncccc21 | 0
3 | CC1(C)C(=O)N(c2ccc(Cl)cc2)c2ncccc21 | 47
4 | CC(C)(C(=O)[O-])c1cccnc1Nc1ccc(Cl)cc1.[Na+] | 28
5 | CC1(C)C(=O)N(c2ccc(Cl)c(Cl)c2)c2ncccc21 | 0

What follows are molecules tested on Rattus norvegicus (assay: In vivo effect on prostaglandin and leukotriene mediated production in rat pleural cavity was assessed by the inhibition of TxB2 in 5-lipoxygenase/ cyclooxygenase at dose 25 mg/kg). Settings: not given.

Row | SMILES | TxB2 inhibition [%]
6 | CC1(C)C(=O)N(c2cccc(Cl)c2)c2ncccc21 | 62
7 | CC(C)(C(=O)[O-])c1cccnc1Nc1ccc(Cl)cc1.[Na+] | 81
8 | CC1(C)C(=O)N(c2ccc(Cl)c(Cl)c2)c2ncccc21 | 44

Each molecule was assayed on Rattus norvegicus (assay: In vivo inhibitory activity against fluid in reverse passive Arthus reaction (RPAR) assay at dose 25 mg/kg in the pleural cavity of rats.). Settings: not given.
Format: functional
Method in brief: (§2)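 Male rats, five per group, dosed orally 1 h before iv BSA antigen (5 mg). Rabbit anti-BSA IgG (0.5 mg) given intrapleurally 30 min later. At 4 h, pleural exudate volume was measured and neutrophils counted (Coulter) after saline-EDTA lavage. Reported as % reduction in cells and fluid relative to control.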

Row | SMILES | inhibition in vivo at 25 mg/kg [%] | ED50 [mg/kg]
9 | CC1(C)C(=O)N(c2ccc(Cl)cc2Cl)c2ncccc21 | 8 | –
10 | CC1(C)C(=S)N(c2ccc(Cl)cc2)c2ncccc21 | 42 | –
11 | CC1(C)C(=O)N(c2ccc(Br)cc2)c2ncccc21 | 55 | –
12 | CSc1ccc(N2C(=O)C(C)(C)c3cccnc32)cc1 | 37 | –
13 | CC(C)c1ccc(N2C(=O)C(C)(C)c3cccnc32)cc1 | 6 | –
14 | CC1C(=O)N(c2ccccc2)c2ncccc21 (stereo not drawn) | 18 | –
15 | CC1(C)C(=O)N(c2ccccc2Cl)c2ncccc21 | 3 | –
16 | CCCCC1(C)C(=O)N(c2ccccc2)c2ncccc21 (stereo not drawn) | 5 | –
17 | CC1(F)C(=O)N(c2ccccc2)c2ncccc21 (stereo not drawn) | 35 | –
18 | CC1(C)C(=O)N(c2ccc(Cl)cc2)c2ncc(Br)cc21 | 0 | –
19 | CCC1(C)C(=O)N(c2ccccc2)c2ncccc21 (stereo not drawn) | 12 | –
20 | CC1(Cc2ccccc2)C(=O)N(c2ccccc2)c2ncccc21 (stereo not drawn) | 0 | –
21 | CC1(C)C(=O)N(c2cc(Cl)cc(Cl)c2)c2ncccc21 | 33 | –
22 | CC1(C)C(=O)N(c2cccc(Cl)c2)c2ncccc21 | 49 | –
23 | CC1(C)C(=O)N(c2ccc(Cl)cc2)c2ncccc21 | – | 27.9
24 | CC(C)(C(=O)[O-])c1cccnc1Nc1ccc(Cl)cc1.[Na+] | – | 9.6
25 | CC1(C)C(=O)N(c2ccc(Cl)c(Cl)c2)c2ncccc21 | 25 | –

Each molecule was assayed on Rattus norvegicus (assay: In vivo effect on prostaglandin and leukotriene mediated production in rat pleural cavity was assessed by the inhibition of cell influx in 5-lipoxygenase/ cyclooxygenase at dose 25 mg/kg). Settings: not given.
Format: functional
Method in brief: (§3)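 Rat reversed passive Arthus pleurisy, oral dosing 1 h before challenge. BSA given iv (5 mg), then rabbit anti-BSA IgG intrapleurally 30 min later. At 4 h, exudate was collected into indomethacin/NDGA and its volume recorded. Neutrophils were counted by Coulter counter. TXB2 and LTE4 in ethanol-extracted supernatant were measured by RIA with tritiated recovery spikes. Reported as % inhibition versus control.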

Row | SMILES | inhibition in vivo at 25 mg/kg [%]
26 | CC1(C)C(=O)N(c2cccc(Cl)c2)c2ncccc21 | 51
27 | CC1(C)C(=O)N(c2ccc(Cl)cc2)c2ncccc21 | 73
28 | CC(C)(C(=O)[O-])c1cccnc1Nc1ccc(Cl)cc1.[Na+] | 62
29 | CC1(C)C(=O)N(c2ccc(Cl)c(Cl)c2)c2ncccc21 | 26

These molecules were tested on Rattus norvegicus (assay: In vivo antiinflammatory activity against edema formation in the noninjected(secondary) paw of the rat (before edema stimulation) at dose 25 mg/kg). Settings: not given.
Format: functional
Method in brief: (§4)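 Adjuvant arthritis in rats, prophylactic regimen. Oral dosing began 1 h before challenge and continued for 21 consecutive days. Heat-killed M. tuberculosis in paraffin oil (6 mg/mL), 0.1 mL injected into the left hind paw, with methylcellulose-treated controls. Both hind paw volumes measured by plethysmograph on day 21. Reported as % change relative to control.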

Row | SMILES | inhibition in vivo at 25 mg/kg [%]
30 | CC1(C)C(=O)N(c2cccc(Cl)c2)c2ncccc21 | 31
31 | CC1(C)C(=O)N(c2ccc(Cl)cc2)c2ncccc21 | 65
32 | CC(C)(C(=O)[O-])c1cccnc1Nc1ccc(Cl)cc1.[Na+] | 34

The molecules below were run on Rattus norvegicus (assay: In vivo effect on prostaglandin and leukotriene mediated production in rat pleural cavity was assessed by the inhibition of TXB2 in 5-lipoxygenase/ cyclooxygenase at dose 25 mg/kg). Settings: not given.
Format: functional
Method in brief: as §3

Row | SMILES | inhibition in vivo at 25 mg/kg [%]
33 | CC1(C)C(=O)N(c2ccc(Cl)cc2)c2ncccc21 | 78

Each molecule was assayed on Rattus norvegicus (assay: In vivo antiinflammatory activity against edema formation in the noninjected(secondary) paw of the rat (after edema stimulation) at dose 25 mg/kg). Settings: not given.
Format: functional
Method in brief: as §1

Row | SMILES | inhibition in vivo at 25 mg/kg [%]
34 | CC1(C)C(=O)N(c2ccc(Cl)cc2)c2ncccc21 | 54

Each molecule was assayed on Rattus norvegicus (assay: In vivo effect on prostaglandin and leukotriene mediated production in rat pleural cavity was assessed by the inhibition of LTE4 in 5-lipoxygenase/ cyclooxygenase at dose 25 mg/kg). Settings: not given.
Format: functional
Method in brief: as §3

Row | SMILES | inhibition in vivo at 25 mg/kg [%]
35 | CC1(C)C(=O)N(c2cccc(Cl)c2)c2ncccc21 | 59
36 | CC(C)(C(=O)[O-])c1cccnc1Nc1ccc(Cl)cc1.[Na+] | 76
37 | CC1(C)C(=O)N(c2ccc(Cl)c(Cl)c2)c2ncccc21 | 46

Each molecule was assayed against T1, Polyunsaturated fatty acid 5-lipoxygenase (Homo sapiens) (UniProt P09917) (assay: In vitro inhibitory activity against 5-lipoxygenase in human polymorphonuclear (PMN) cells). Settings: concentration not given here.
T1 sequence (whole entry): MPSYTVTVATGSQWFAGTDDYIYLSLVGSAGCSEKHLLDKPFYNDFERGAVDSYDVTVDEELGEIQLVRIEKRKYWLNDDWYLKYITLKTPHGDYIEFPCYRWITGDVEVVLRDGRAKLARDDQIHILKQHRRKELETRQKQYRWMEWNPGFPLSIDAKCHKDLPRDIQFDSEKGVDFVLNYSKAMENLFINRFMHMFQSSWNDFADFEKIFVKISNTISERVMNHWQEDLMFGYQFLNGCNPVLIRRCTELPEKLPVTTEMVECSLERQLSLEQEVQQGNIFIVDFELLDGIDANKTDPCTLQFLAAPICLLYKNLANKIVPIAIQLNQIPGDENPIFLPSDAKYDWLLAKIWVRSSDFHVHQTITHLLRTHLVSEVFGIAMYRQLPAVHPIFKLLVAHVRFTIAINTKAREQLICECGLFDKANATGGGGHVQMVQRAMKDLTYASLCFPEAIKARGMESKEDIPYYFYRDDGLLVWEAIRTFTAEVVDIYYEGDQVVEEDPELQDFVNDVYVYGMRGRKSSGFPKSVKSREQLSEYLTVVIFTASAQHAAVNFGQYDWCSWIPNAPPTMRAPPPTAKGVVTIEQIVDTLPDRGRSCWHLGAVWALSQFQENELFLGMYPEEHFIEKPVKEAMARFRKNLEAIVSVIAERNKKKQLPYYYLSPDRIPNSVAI
Method in brief: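 Human PMN neutrophils (2×10^7 cells/mL) in HEPES buffer with 1 mM CaCl2, preincubated 4 min with test compound in DMSO vehicle. Then stimulated with [14C]arachidonic acid plus calcium ionophore A23187 for 5 min and stopped with methanol. 5-HETE was quantitated by HPLC. Reported as % inhibition versus vehicle, tested at 15 μM.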

Row | SMILES | inhibition [%]
38 | CC1(C)C(=O)N(c2ccc(Cl)cc2Cl)c2ncccc21 | 20
39 | CC1(C)C(=S)N(c2ccc(Cl)cc2)c2ncccc21 | 17
40 | CC1(C)C(=O)N(c2ccc(Br)cc2)c2ncccc21 | 11
41 | CSc1ccc(N2C(=O)C(C)(C)c3cccnc32)cc1 | 23
42 | CC(C)c1ccc(N2C(=O)C(C)(C)c3cccnc32)cc1 | 0
43 | CC1C(=O)N(c2ccccc2)c2ncccc21 (stereo not drawn) | 0
44 | CC1(C)C(=O)N(c2ccccc2Cl)c2ncccc21 | 0
45 | CCCCC1(C)C(=O)N(c2ccccc2)c2ncccc21 (stereo not drawn) | 13
46 | CC1(F)C(=O)N(c2ccccc2)c2ncccc21 (stereo not drawn) | 0
47 | CC1(C)C(=O)N(c2ccc(Cl)cc2)c2ncc(Br)cc21 | 34
48 | CCC1(C)C(=O)N(c2ccccc2)c2ncccc21 (stereo not drawn) | 13
49 | CC1(Cc2ccccc2)C(=O)N(c2ccccc2)c2ncccc21 (stereo not drawn) | 17
50 | CC1(C)C(=O)N(c2cccc(Cl)c2)c2ncccc21 | 3
51 | CC1(C)C(=O)N(c2ccc(Cl)cc2)c2ncccc21 | 13
52 | CC(C)(C(=O)[O-])c1cccnc1Nc1ccc(Cl)cc1.[Na+] | 0
53 | CC1(C)C(=O)N(c2ccc(Cl)c(Cl)c2)c2ncccc21 | 0

The molecules below were run on Rattus norvegicus (assay: In vivo antiinflammatory activity against edema formation in the injected(primary) paw of the rat(before edema stimulation) at dose 25 mg/kg). Settings: not given.
Format: functional
Method in brief: as §4

Row | SMILES | inhibition in vivo at 25 mg/kg [%]
54 | CC1(C)C(=O)N(c2cccc(Cl)c2)c2ncccc21 | 0
55 | CC1(C)C(=O)N(c2ccc(Cl)cc2)c2ncccc21 | 13
56 | CC(C)(C(=O)[O-])c1cccnc1Nc1ccc(Cl)cc1.[Na+] | 14

Each molecule was assayed on Rattus norvegicus (assay: In vivo effect on prostaglandin and leukotriene mediated production in rat pleural cavity was assessed by the inhibition of fluid volume in 5-lipoxygenase/ cyclooxygenase at dose 25 mg/kg). Settings: 25 mg/kg.
Format: functional
Method in brief: as §3

Row | SMILES | Inhibition [%]
57 | CC1(C)C(=O)N(c2ccc(Cl)cc2)c2ncccc21 | 83

Same assay, conditions: Rattus norvegicus, Pleural cavity

Row | SMILES | inhibition in vivo at 25 mg/kg [%]
58 | CC1(C)C(=O)N(c2cccc(Cl)c2)c2ncccc21 | 49
59 | CC1(C)C(=O)N(c2ccc(Cl)cc2)c2ncccc21 | 83
60 | CC(C)(C(=O)[O-])c1cccnc1Nc1ccc(Cl)cc1.[Na+] | 71
61 | CC1(C)C(=O)N(c2ccc(Cl)c(Cl)c2)c2ncccc21 | 25

The molecules below were run on Rattus norvegicus (assay: In vivo inhibitory activity against cells in reverse passive Arthus reaction (RPAR) assay at dose 25 mg/kg in the pleural cavity of rats.). Settings: not given.
Format: functional
Method in brief: as §2

Row | SMILES | inhibition in vivo at 25 mg/kg [%] | ED50 [mg/kg]
62 | CC1(C)C(=O)N(c2ccc(Cl)cc2Cl)c2ncccc21 | 16 | –
63 | CC1(C)C(=S)N(c2ccc(Cl)cc2)c2ncccc21 | 41 | –
64 | CC1(C)C(=O)N(c2ccc(Br)cc2)c2ncccc21 | 46 | –
65 | CSc1ccc(N2C(=O)C(C)(C)c3cccnc32)cc1 | 29 | –
66 | CC(C)c1ccc(N2C(=O)C(C)(C)c3cccnc32)cc1 | 29 | –
67 | CC1C(=O)N(c2ccccc2)c2ncccc21 (stereo not drawn) | 29 | –
68 | CC1(C)C(=O)N(c2ccccc2Cl)c2ncccc21 | 14 | –
69 | CCCCC1(C)C(=O)N(c2ccccc2)c2ncccc21 (stereo not drawn) | 21 | –
70 | CC1(F)C(=O)N(c2ccccc2)c2ncccc21 (stereo not drawn) | 50 | –
71 | CC1(C)C(=O)N(c2ccc(Cl)cc2)c2ncc(Br)cc21 | 29 | –
72 | CCC1(C)C(=O)N(c2ccccc2)c2ncccc21 (stereo not drawn) | 36 | –
73 | CC1(Cc2ccccc2)C(=O)N(c2ccccc2)c2ncccc21 (stereo not drawn) | 9 | –
74 | CC1(C)C(=O)N(c2cc(Cl)cc(Cl)c2)c2ncccc21 | 49 | –
75 | CC1(C)C(=O)N(c2cccc(Cl)c2)c2ncccc21 | 51 | –
76 | CC1(C)C(=O)N(c2ccc(Cl)cc2)c2ncccc21 | – | 4.5
77 | CC(C)(C(=O)[O-])c1cccnc1Nc1ccc(Cl)cc1.[Na+] | – | 11.3
78 | CC1(C)C(=O)N(c2ccc(Cl)c(Cl)c2)c2ncccc21 | 26 | –
